According to ChEMBL document CHEMBL1208737, “Synthesis and in vitro evaluation of N-alkyl-3-hydroxy-3-(2-imino-3-methyl-5-oxoimidazolidin-4-yl)indolin-2-one analogs as potential anticancer agents” (2010):

Key:
Type in all cases: functional
SW-620 = test: Growth inhibition of human SW620 cells by sulforhodamine B assay
Outline: (§1)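 Five-dose response testing across a 57-line human tumour panel (leukemia, non-small cell lung, colon, CNS, melanoma, ovarian, renal, prostate, breast), done after a single-dose primary screen run per the NCI method. Effect plotted against log10 molar drug concentration for each cell line. GI50 is the concentration giving a 50% reduction in net protein increase versus control cells.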

OVCAR-3 = test: Growth inhibition of human OVCAR-3 cells by sulforhodamine B assay; outline: as §1
NCI-H226 = test: Growth inhibition of human NCI-H226 cells by sulforhodamine B assay; outline: as §1
SK-OV-3 = test: Growth inhibition of human SKOV3 cells by sulforhodamine B assay; outline: as §1
COLO 205 = test: Growth inhibition of human COLO205 cells by sulforhodamine B assay; outline: as §1
HL-60(TB) = test: Growth inhibition of human HL-60(TB) cells by sulforhodamine B assay; outline: as §1
SF-268 = test: Growth inhibition of human SF268 cells by sulforhodamine B assay; outline: as §1
DU-145 = test: Growth inhibition of human DU145 cells by sulforhodamine B assay; outline: as §1
HCT-116 = test: Growth inhibition of human HCT116 cells by sulforhodamine B assay; outline: as §1
OVCAR-8 = test: Growth inhibition of human OVCAR8 cells by sulforhodamine B assay; outline: as §1
K562 = test: Growth inhibition of human K562 cells by sulforhodamine B assay; outline: as §1
SF-539 = test: Growth inhibition of human SF539 cells by sulforhodamine B assay; outline: as §1
MDA-MB-231 = test: Growth inhibition of human MDA-MB-231 cells by sulforhodamine B assay; outline: as §1
[1] = Growth inhibition of human […] cells by sulforhodamine B assay; outline: as §1
MCF7 = test: Growth inhibition of human MCF7 cells by sulforhodamine B assay; outline: as §1
OVCAR-4 = test: Growth inhibition of human OVCAR4 cells by sulforhodamine B assay; outline: as §1
HOP-62 = test: Growth inhibition of human HOP62 cells by sulforhodamine B assay; outline: as §1
NCI-H322M = test: Growth inhibition of human NCI-H322M cells by sulforhodamine B assay; outline: as §1
SK-MEL-2 = test: Growth inhibition of human SK-MEL-2 cells by sulforhodamine B assay; outline: as §1
Malme-3M = test: Growth inhibition of human MALME-3M cells by sulforhodamine B assay; outline: as §1
CCRF-CEM = test: Growth inhibition of human CCRF-CEM cells by sulforhodamine B assay; outline: as §1
BT-549 = test: Growth inhibition of human BT549 cells by sulforhodamine B assay; outline: as §1
T47D = test: Growth inhibition of human T47D cells by sulforhodamine B assay
Outline: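 Part of a 57-line human tumour cell panel run at five doses. Growth effect was plotted against log10 molar drug concentration for each cell line. GI50 is the concentration giving a 50% reduction in net protein increase relative to untreated control cells, read from the dose-response curve.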

NCI/ADR-RES = test: Growth inhibition of human NCI/ADR-RES cells by sulforhodamine B assay; outline: as §1
HCT-15 = test: Growth inhibition of human HCT15 cells by sulforhodamine B assay; outline: as §1
NCI-H460 = test: Growth inhibition of human NCI-H460 cells by sulforhodamine B assay; outline: as §1
NCI-H522 = test: Growth inhibition of human NCI-H522 cells by sulforhodamine B assay; outline: as §1
RXF 393 = test: Growth inhibition of human RXF393 cells by sulforhodamine B assay; outline: as §1
[2] = Growth inhibition of human Hs 578T cells by sulforhodamine B assay; outline: as §1
[3] = read-out: LC50 (the source's name)

COc1ccc(CN2C(=O)C(O)(C3C(=O)NC(=N)N3C)c3ccccc32)cc1 (configuration not stated)
GI50 (SW-620): 4.12 µM | CC50 (SW-620; [3]): > 100 µM | GI50 (OVCAR-3): 2.29 µM | CC50 (OVCAR-3; [3]): 30.1 µM | GI50 (NCI-H226): 38.4 µM | CC50 (NCI-H226; [3]): > 100 µM | GI50 (SK-OV-3): 45.5 µM | CC50 (SK-OV-3; [3]): > 100 µM | GI50 (COLO 205): 19.9 µM | CC50 (COLO 205; [3]): > 100 µM | GI50 (HL-60(TB)): 4.91 µM | LC50 (HL-60(TB)): > 100 µM | GI50 (SF-268): 5 µM | CC50 (SF-268; [3]): > 100 µM | GI50 (DU-145): 21.4 µM | CC50 (DU-145; [3]): > 100 µM | GI50 (HCT-116): 2.4 µM | LC50 (HCT-116): > 100 µM | GI50 (OVCAR-8): 3.52 µM | CC50 (OVCAR-8; [3]): > 100 µM | GI50 (K562): 3.73 µM | CC50 (K562; [3]): > 100 µM | GI50 (SF-539): 3.73 µM | CC50 (SF-539; [3]): > 100 µM | GI50 (MDA-MB-231): 19.4 µM | CC50 (MDA-MB-231; [3]): > 100 µM | GI50 [1]: 2.87 µM | CC50 [1, 3]: > 100 µM | GI50 (MCF7): 6.93 µM | LC50 (concentration killing 50% of starting cells) (MCF7): > 100 µM | GI50 (OVCAR-4): 7.13 µM | CC50 (OVCAR-4; [3]): > 100 µM | GI50 (HOP-62): 4.31 µM | CC50 (HOP-62; [3]): > 100 µM | GI50 (NCI-H322M): 41.1 µM | CC50 (NCI-H322M; [3]): > 100 µM | GI50 (SK-MEL-2): 95.2 µM | CC50 (SK-MEL-2; [3]): > 100 µM | GI50 (Malme-3M): 27.4 µM | CC50 (Malme-3M; [3]): > 100 µM | GI50 (CCRF-CEM): 2.18 µM | CC50 (CCRF-CEM; [3]): > 100 µM | GI50 (BT-549): 8.45 µM | LC50 (BT-549): 97 µM | GI50 (T47D): 32 µM | LC50 (T47D): > 100 µM | GI50 (NCI/ADR-RES): 1.99 µM | CC50 (NCI/ADR-RES; [3]): > 100 µM | GI50 (HCT-15): 11.8 µM | LC50 (concentration killing 50% of starting cells) (HCT-15): > 100 µM | GI50 (NCI-H460): 29 µM | LC50 (NCI-H460): > 100 µM | GI50 (NCI-H522): 3.65 µM | LC50 (concentration killing 50% of cells) (NCI-H522): > 100 µM | GI50 (RXF 393): 7.4 µM | CC50 (RXF 393; [3]): > 100 µM | GI50 [2]: 60.3 µM
